# Results as given in ChEMBL document CHEMBL1152798, “Unsymmetrically disubstituted urea derivatives: a potent class of antiglycating agents” (Bioorg Med Chem, 2009).
# Assay: Antiglycation activity of compound assessed as inhibition of BSA-derived advance glycated end product formation after 7 days by spectrofluorimeter
# Assay type: physicochemical
# Conditions: not given; call rule not given here
# Outline: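 BSA (10 mg/mL) mixed with anhydrous glucose (50 mg/mL) and test sample in equal parts, in sodium phosphate buffer pH 7.4 (67 mM Na2HPO4, 3 mM sodium azide), incubated 37 °C for 7 days. Protein precipitated with TCA and centrifuged, pellet washed with 10% TCA, then redissolved in PBS. AGE fluorescence read at excitation 370 nm, emission 440 nm. % inhibition computed against glycated control (BSA + glucose + buffer).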
row,SMILES,IC50
1,Cc1cccc(C)c1NC(=O)Nc1ccccc1,Not Active
2,Cc1cc(C)cc(NC(=O)Nc2ccccc2)c1,Not Active
3,Cc1ccc(NC(=O)Nc2cccc(Cl)c2)c(C)c1,Not Active
4,Cc1ccc(NC(=O)Nc2cccc(Cl)c2)cc1C,Not Active
5,Cc1ccc(C)c(NC(=O)Nc2cccc(Cl)c2)c1,Not Active
6,Cc1cccc(C)c1NC(=O)Nc1cccc(Cl)c1,Not Active
7,Cc1cccc(NC(=O)Nc2cccc(Cl)c2)c1C,Not Active
8,Cc1cccc(NC(=O)Nc2ccccc2)c1C,Not Active
9,Cc1ccc(NC(=O)Nc2ccccc2)c(C)c1,Not Active
10,Cc1ccc(C)c(NC(=O)Nc2ccccc2)c1,Not Active

# Same assay, conditions: read-out: IC50
row,SMILES,IC50 [µM]
1,O=C(Nc1ccccc1)Nc1cccc(Br)c1,4.26
2,COc1ccc(NC(=O)Nc2ccccc2)cc1,8.4
3,O=C(Nc1cccc(Cl)c1)Nc1ccccc1Br,6.6
4,COc1cccc(NC(=O)Nc2cccc(Cl)c2)c1,5.8
5,Cc1ccc(NC(=O)Nc2ccccc2)cc1C,9
6,O=C(Nc1ccccc1)Nc1ccc(Cl)c(Cl)c1,838
7,O=C(Nc1cccc(Cl)c1)Nc1cccc(Br)c1,8.16
8,O=C(Nc1ccc(Br)cc1)Nc1cccc(Cl)c1,6.4
9,COc1ccccc1NC(=O)Nc1cccc(Cl)c1,7.02
10,COc1cccc(NC(=O)Nc2ccccc2)c1,229
11,Cc1cc(C)cc(NC(=O)Nc2cccc(Cl)c2)c1,906
12,COc1ccc([N+](=O)[O-])cc1NC(=O)Nc1cccc(Cl)c1,408
13,O=C(Nc1ccccc1)Nc1cccc([N+](=O)[O-])c1,7.27
14,COc1ccc([N+](=O)[O-])cc1NC(=O)Nc1ccccc1,162
15,O=C(Nc1ccccc1)Nc1ccccc1Br,120
16,O=C(Nc1ccccc1)Nc1ccc(Br)cc1,6.1
17,COc1ccc(NC(=O)Nc2cccc(Cl)c2)cc1,7.14
18,O=C(Nc1cccc(Cl)c1)Nc1ccc(Cl)c(Cl)c1,15.2
19,C[C@@H]1O[C@@H](OC[C@H]2O[C@@H](Oc3c(-c4ccc(O)c(O)c4)oc4cc(O)cc(O)c4c3=O)[C@H](O)[C@@H](O)[C@@H]2O)[C@H](O)[C@H](O)[C@H]1O [RUTIN],41.9
